# Source: ChEMBL document CHEMBL1132657, “CoMFA study of novel phenyl ring-substituted 3alpha-(diphenylmethoxy)tropane analogues at the dopamine transporter” (J Med Chem, 1999)
# Tests used:
# [1] = target: T1, Sodium-dependent dopamine transporter (Rattus norvegicus, UniProt P23977); experiment: Inhibition of [3H]dopamine uptake in rat caudate putamen tissue.; type: functional, tissue-based
# Procedure, shortened: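 Rat caudate putamen chopped into 225 µm slices, in oxygenated Krebs-HEPES at 37 °C. Stopped with ice-cold buffer and filtered; accumulated label extracted in methanol/HCl and counted by scintillation. Specific uptake; IC50 by linear regression on the linear portion of the concentration–response curve.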
# [2] = target: T1, Sodium-dependent dopamine transporter; experiment: Displacement of [3H]WIN-35428 binding to the dopamine transporter in rat caudate putamen tissue.; type: tissue-based
# T1 sequence (P23977 whole entry): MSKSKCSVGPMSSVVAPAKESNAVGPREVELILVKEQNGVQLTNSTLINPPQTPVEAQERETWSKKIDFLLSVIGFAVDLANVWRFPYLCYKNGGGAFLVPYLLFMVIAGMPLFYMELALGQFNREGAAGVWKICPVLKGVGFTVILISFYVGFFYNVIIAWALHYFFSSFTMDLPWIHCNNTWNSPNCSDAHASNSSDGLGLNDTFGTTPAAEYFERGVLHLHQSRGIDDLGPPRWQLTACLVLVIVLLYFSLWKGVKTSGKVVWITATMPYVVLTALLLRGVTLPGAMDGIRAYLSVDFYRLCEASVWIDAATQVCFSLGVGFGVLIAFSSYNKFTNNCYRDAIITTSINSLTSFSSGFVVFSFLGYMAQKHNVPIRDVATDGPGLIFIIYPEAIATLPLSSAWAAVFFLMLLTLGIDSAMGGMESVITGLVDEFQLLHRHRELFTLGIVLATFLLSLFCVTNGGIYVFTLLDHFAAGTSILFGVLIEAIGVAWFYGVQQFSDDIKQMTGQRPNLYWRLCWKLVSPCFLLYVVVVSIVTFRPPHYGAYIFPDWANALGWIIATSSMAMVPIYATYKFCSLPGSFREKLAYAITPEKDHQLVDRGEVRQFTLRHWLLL
structure (smiles),measurement,setting,value
CN1[C@@H]2CC[C@H]1C[C@@H](OC(c1ccccc1)c1cccc(Br)c1)C2 (stereo not given in full),IC50,[1],0.104 µM
same,Ki,[2],0.027 µM
CN1[C@@H]2CC[C@H]1C[C@@H](OC(c1ccccc1)c1ccc(F)c(F)c1)C2 (stereo not given in full),IC50,[1],0.181 µM
same,Ki,[2],0.0279 µM
CN1[C@@H]2CC[C@H]1C[C@@H](OC(c1ccc(F)cc1)c1cccc(F)c1)C2 (stereo not given in full),IC50,[1],0.139 µM
CN1[C@@H]2CC[C@H]1C[C@@H](OC(c1ccccc1)c1cccc([N+](=O)[O-])c1)C2 (stereo not given in full),IC50,[1],0.795 µM
same,Ki,[2],0.187 µM
Cc1cccc(C(O[C@H]2C[C@H]3CC[C@@H](C2)N3C)c2ccccc2)c1 (stereo not given in full),IC50,[1],0.226 µM
same,Ki,[2],0.078 µM
CN1[C@@H]2CC[C@H]1C[C@@H](OC(c1ccccc1)c1ccccc1Cl)C2 (stereo not given in full),IC50,[1],0.977 µM
CN1[C@@H]2CC[C@H]1C[C@@H](OC(c1ccc(F)cc1)c1cccc(Br)c1)C2 (stereo not given in full),IC50,[1],0.179 µM
same,Ki,[2],0.0382 µM
CN1[C@@H]2CC[C@H]1C[C@@H](OC(c1ccc(F)cc1)c1cccc(Cl)c1)C2 (stereo not given in full),IC50,[1],0.123 µM
same,Ki,[2],0.0234 µM
CN1[C@@H]2CC[C@H]1C[C@@H](OC(c1ccc(F)cc1)c1cccc(C(F)(F)F)c1)C2 (stereo not given in full),IC50,[1],0.182 µM
same,Ki,[2],0.0881 µM
CN1[C@@H]2CC[C@H]1C[C@@H](OC(c1ccc(F)cc1)c1ccc(Br)cc1)C2 (stereo not given in full),IC50,[1],0.0272 µM
same,Ki,[2],0.0152 µM
Cc1cccc(C(O[C@H]2C[C@H]3CC[C@@H](C2)N3C)c2ccc(F)cc2)c1 (stereo not given in full),IC50,[1],0.108 µM
same,Ki,[2],0.0309 µM
